Compound activity (PubChem)
An excerpt weighted towards active compounds, which were near 5.4% of everything screened.
tolC growth inh: growth inhibitors of E. coli tolC mutant, primary screen, strain BW25113 ΔtolC::kan, 384-well. actives 2.2% (n = 65,000). growth inhibition, % at 10 µM (by protocol). AID 573, 2007. OD615;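 active = growth inhibition at or above a cutoff equal to the mean over every tested compound plus 3 SD, cut at about 60% in these data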;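 also: growth measured after 20 h incubation at 37 °C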
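Test system: E. coli BW25113 ΔtolC::kan bacteria | Medium: Kanamycin-containing LB broth (50 µg/mL) | Dosing: One dose of 10 µM final | Times: 20 h incubation with compound, 37 °C | Detection: Optical density read at 615 nm | Read-out basis: Percent growth inhibition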
Ecoli WT expand: growth inhibitors of wild-type E. coli, primary screen, strain BW25113, expanded library, OD600; AID 710, 2007; actives 0.15% (n = 98,000); growth inhibition, % at 100 µM; OD600 absorbance;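 active = growth inhibition above about 50% at one test dose, limit read from the data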;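 also: growth measured after 20 h incubation at 37 °C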
PostGolgi yeast: phenotypic screen on post-Golgi transport, primary screen; post-Golgi transport phenotypic cell assay; inhibition, % at 10 µM; actives 0.9% (n = 98,000); AID 739, 2007;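 also: yeast cells grown in 1536-well plates; yeast grown about 18 h at 30C before absorbance read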
PLAP act: PLAP enzyme activators, biochemical, luminescence, HTS | actives 1.2% (n = 96,000) | activation fold at 20 µM | purified PLAP enzyme, luminescent substrate read-out; active compounds read high | Alkaline phosphatase, placental type (Homo sapiens), P05187; in the data active = activation fold above about 2
Target sequence (P05187 whole entry, looked up): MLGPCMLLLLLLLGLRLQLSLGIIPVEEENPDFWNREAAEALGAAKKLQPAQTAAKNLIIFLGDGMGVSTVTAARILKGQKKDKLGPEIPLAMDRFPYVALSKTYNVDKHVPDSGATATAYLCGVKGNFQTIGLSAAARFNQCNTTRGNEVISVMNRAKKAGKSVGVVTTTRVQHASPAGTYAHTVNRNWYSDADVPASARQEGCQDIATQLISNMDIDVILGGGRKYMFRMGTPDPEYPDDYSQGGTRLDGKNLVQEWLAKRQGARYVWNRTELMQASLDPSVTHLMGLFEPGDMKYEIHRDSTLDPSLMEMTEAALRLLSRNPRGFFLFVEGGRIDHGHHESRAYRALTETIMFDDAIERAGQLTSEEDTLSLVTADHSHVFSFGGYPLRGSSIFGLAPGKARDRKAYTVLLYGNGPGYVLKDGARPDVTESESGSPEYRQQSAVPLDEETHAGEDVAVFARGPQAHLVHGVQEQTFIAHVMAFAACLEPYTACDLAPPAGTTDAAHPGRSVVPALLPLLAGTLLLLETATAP
HePTP inhibitor: inhibitors of human HePTP phosphatase, primary screen, biochemical, absorbance, leukemia target | Tyrosine-protein phosphatase non-receptor type 7 (Homo sapiens), P35236 | inhibition, % at 20 µM | recombinant HePTP phosphatase activity, OD absorbance | actives 0.64% (n = 110,000); in the data active = inhibition above about 50%;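 also: plate controls were vehicle for no effect and reference inhibitor for full effect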
PostGolgi ctrl: growth inhibition of yeast control strain, primary screen, counter-screen for post-Golgi transport modulator project; inhibition, % at 10 µM; actives 5% (n = 98,000); efflux-deficient yeast background strain, growth absorbance A615, 16 h
The depositor's hits bear a star; / = no result given. Rule as the data show it, unless noted: active = inhibition above about 30%; inactive = the rest.

SMILES | tolC growth inh | Ecoli WT expand | PostGolgi yeast | PLAP act | HePTP inhibitor | PostGolgi ctrl
CCCC(=O)Nc1ccc2nn(-c3ccc(F)cc3)nc2c1 | / | / | / | / | -5 | /
O=C(NCC(=O)N(Cc1ccccc1)C(C(=O)NC1CCCC1)c1ccco1)c1ccco1 (stereo not given) | -4 | -8 | -1 | 1.3 | 2 | 3
Nc1c2c(nc3ccn(Cc4ccccc4)c(=O)c13)CCC2 | 4 | 11 | 11 | 0.7 | -10 | 44*
CCn1c(SCC(=O)Nc2cc3oc4ccccc4c3cc2OC)nnc1-c1cccs1 | 17 | -10 | 0 | 1 | -6 | 47*
COc1ccc2c(c1)c(=O)oc1cc(OCC(=O)N3CCC(C)CC3)ccc12 | 1 | -1 | 1 | 1.3 | 13 | 9
CCc1ccc(N=c2c([N+](=O)[O-])nn(-c3ccccc3)n2O)cc1 | / | 15 | 7 | 0.7 | / | 34*
Cc1ccc(-c2cc(-c3ccccc3Cl)[nH]n2)c(O)c1 | 17 | 13 | -15 | 1.2 | 1 | 38*
Cc1onc(-c2ccccc2Cl)c1C(=O)Nc1ccccc1C(=O)O | / | / | / | / | -1 | /
O=c1cc(NC2CCCCC2)c2ccccc2n1-c1ccccc1 | / | / | / | / | -7 | /
CCCC1=C(C(=O)OCC)C(c2cc(Cl)cc(OC)c2OCC(=O)OCC)NC(=O)N1 (stereo not given) | 83* | 6 | 0 | 1.2 | 14 | 11
CCOc1cc(/C=C2\SC(=S)N(NC(=O)c3cccc([N+](=O)[O-])c3)C2=O)ccc1O | / | / | / | / | -4 | /
COc1ccc(C2CC(C(F)(F)F)n3ncc(C(=O)N4CCN(Cc5ccccc5)CC4)c3N2)cc1OC (stereo not given) | / | / | / | / | 0 | /
CCOC(=O)N1CCC(Nc2nc3ccccc3nc2NS(=O)(=O)c2ccc(Cl)cc2)CC1 | 80* | 0 | 3 | 1 | 2 | 12
Cc1ccc(OCC(=O)Nc2sc3c(c2C(N)=O)CCC(C)C3)cc1C (stereo not given) | / | / | / | / | 0 | /
Clc1ccc(-c2noc(-c3ccc(Br)cc3)n2)cc1 | / | / | / | / | -4 | /
c1cnc(N2CCN(c3ncnc4c3oc3ccccc34)CC2)nc1 | 1 | / | / | 1.2 | 5 | /
Cc1ccnc(NC(=O)c2ccc(OCC(C)C)cc2)c1 | / | / | / | / | -4 | /
CCC(NC(=O)Nc1nnc(C(F)(F)F)s1)(C(F)(F)F)C(F)(F)F | 4 | 58* | -4 | 1 | 8 | 17
O=C1NC(=O)N(c2ccccc2)C(=O)/C1=C\c1ccc(-c2ccccc2[N+](=O)[O-])o1 | / | / | / | / | 4 | /
Cc1onc(-c2ccccc2)c1C(=O)Nc1nc(-c2cc(F)ccc2F)cs1 | -2 | -9 | -2 | 0.9 | 3 | 0
Cc1ccc2c(Cl)c(C(=O)N3CCN(c4ccc(F)cc4)CC3)sc2c1 | / | / | / | / | 5 | /
Brc1ccc(-c2nc(-c3cccnc3)no2)o1 | -8 | -2 | -3 | 1 | 12 | -4
COCCNC(=O)CN(c1ccc(C(C)C)cc1)S(=O)(=O)c1ccccc1 | / | / | / | / | -3 | /
CCOc1ccc(N(CC(=O)Nc2ccc(F)cc2)S(C)(=O)=O)cc1 | / | / | / | / | -7 | /
CC1CCCCN1S(=O)(=O)c1ccc(C(=O)Nc2nnc(-c3ccccc3Cl)o2)cc1 (stereo not given) | 100* | 4 | 5 | 1.6 | -4 | 2
SMILES | tolC growth inh | Ecoli WT expand | PostGolgi yeast | PLAP act | HePTP inhibitor | PostGolgi ctrl
Cc1sc2ncnc(SCC(=O)N3CCC(c4noc5ccc(F)cc45)CC3)c2c1C | / | -3 | 83* | 1.4 | / | 91*
COc1ccc(C(O)(CNCc2ccccc2)c2ccccc2)cc1 (stereo not given) | / | / | / | / | 7 | /
CCN(CC)CCCCOc1ccccc1[N+](=O)[O-] | / | / | / | / | 13 | /
COc1ccc(C(=O)OCCNC(=O)c2c(Cl)nc3ccccn23)cc1 | 16 | 7 | 6 | 1.1 | -5 | 36*
Cc1onc(-c2ccccc2)c1C(=O)OCC(=O)c1ccccc1 | 71* | 1 | 2 | 0.7 | -4 | 12
Cc1onc(-c2ccccc2)c1C(=O)Nc1sc2c(c1C#N)CCC2 | 70* | -1 | 3 | 1 | -2 | 44*
O=C(NCCCO)C(=O)Nc1cccc(Cl)c1Cl | / | / | / | / | -8 | /
CC(C)CC(=O)Nc1ccc(S(N)(=O)=O)cc1 | / | / | / | / | 2 | /
Cc1[nH]nc(N=CC2=C(O)CC(C)(C)CC2=O)c1-c1ccc(Cl)cc1 | 15 | 12 | 79* | 0.9 | -8 | 23
O=C(NCCN1CCN(c2ccccc2)CC1)c1cccn2c(=O)c3cc(Cl)ccc3nc12 | 14 | 3 | 7 | 1.6 | -3 | 68*
CCN(CC)S(=O)(=O)c1ccc(S(=O)(=O)N2CCN(CCC#N)CC2)cc1 | 1 | 4 | -3 | 1 | 11 | 4
CCN1CCCC1CN(Cc1cc2cc(OC)ccc2[nH]c1=O)C(=O)NCc1ccccc1 (stereo not given) | -2 | -2 | 1 | 1.6 | -1 | 16
COc1ccc(C2C(C#N)=C(N)Oc3n[nH]c(C)c32)cc1Cn1nnc2ccccc21 (stereo not given) | 15 | 9 | 8 | 2* | 10 | -3
COc1ccccc1-c1cc(C(=O)N2CCN(c3ccccc3OC)CC2)no1 | 64* | -8 | 4 | 1.5 | 5 | 38*
CC(C)CN1C(=O)/C(=C/c2ccc(F)cc2)SC1=S | / | / | / | / | 7 | /
C=CCc1c(C)nc(C)nc1N/N=C/c1ccccc1O | / | 0 | -2 | 2.5* | / | -5
O=c1c2ccccc2nc(-c2ccc(Br)cc2)n1Cc1ccccc1 | / | -12 | 8 | 1 | / | 52*
Cc1ccc(COc2ccc(C=C3C(=O)NC(=O)NC3=O)cc2Br)cc1 | / | / | / | / | 4 | /
C#CCOc1ccc(/C=C2\C(=O)NC(=O)N(c3ccc(C)cc3)C2=O)cc1OCC | / | / | / | / | 5 | /
C=CC1=C(C(=O)O)N2C(=O)C(NC(=O)Cc3ccccc3)C2SC1 (stereo not given) | / | 33 | 2 | 1.3 | / | 5
Cc1ccc(S(=O)(=O)N2CCN(C3CCN(Cc4ccccc4)CC3)CC2)cc1 | -6 | 6 | 70* | 1.6 | 11 | 24
C=CCn1c(SCC(=O)NCc2ccc3c(c2)OCO3)nc2scc(-c3ccc(F)cc3)c2c1=O | / | -11 | 3 | 0.8 | / | 9
O=C(O)CCCc1nc(-c2ccccc2)no1 | -1 | 5 | -2 | 1.1 | -3 | -1
O=C(c1ccc(-c2ccccc2)cc1)N1CCN(C2CC3CCC2C3)CC1 (stereo not given) | / | / | / | / | 71* | /
Cc1cc(C)cc(NC(=S)NC(=O)CCN2C(=O)c3ccccc3C2=O)c1 | / | 11 | 87* | 0.9 | / | 92*
O=C(Nc1ccn(-c2ccccc2)n1)c1ccc(S(=O)(=O)N2CCCCCC2)cc1 | 31 | -22 | -8 | 0.8 | 4 | 31*
O=C(NCC1COc2ccccc2O1)c1ccc(NC(=O)c2ccco2)cc1 (stereo not given) | 19 | -14 | 3 | 1 | 1 | 17
CCn1cc(C(=O)Nc2nncs2)c(=O)c2cc(F)c(N3CCN(C(=O)c4ccco4)CC3)cc21 | 100* | / | / | / | 7 | /
CSC1=C(C#N)C(c2ccccc2C)C(C#N)=C(N)N1 (stereo not given) | -17 | 4 | 2 | 0.8 | 10 | 50*
